ChEMBL document CHEMBL3763072, “Structure activity relationship studies on chemically non-reactive glycine sulfonamide inhibitors of diacylglycerol lipase” (Bioorg Med Chem, 2016)
The source made the active and inactive calls. No cut-off for these calls is given here.

Experiments:
[1] = Metabolic stability in rat liver microsomes assessed as residual compound at 3 uM preincubated for 2 mins followed by NADPH addition measured after 10 mins by LC-MS analysis; assay type: ADME; conditions: read-out: Stability
[2] = Metabolic stability in mouse liver microsomes assessed as residual compound at 3 uM preincubated for 2 mins followed by NADPH addition measured after 10 mins by LC-MS analysis; assay type: ADME; conditions: read-out: Stability
[3] = Metabolic stability in human liver microsomes assessed as residual compound at 3 uM preincubated for 2 mins followed by NADPH addition measured after 10 mins by LC-MS analysis; assay type: ADME; conditions: read-out: Stability
[4] = Cmax in mouse at 10 mg/kg, po; assay type: ADME, organism-based; design: dose 10 mg/kg, route oral; conditions: in vivo
[5] = Tmax in mouse at 10 mg/kg, ip; assay type: ADME, organism-based; conditions: in vivo
[6] = target: T1, Pancreatic triacylglycerol lipase (Sus scrofa) (UniProt P00591); experiment: Inhibition of porcine pancreatic lipase at 30 uM
T1 sequence (whole entry): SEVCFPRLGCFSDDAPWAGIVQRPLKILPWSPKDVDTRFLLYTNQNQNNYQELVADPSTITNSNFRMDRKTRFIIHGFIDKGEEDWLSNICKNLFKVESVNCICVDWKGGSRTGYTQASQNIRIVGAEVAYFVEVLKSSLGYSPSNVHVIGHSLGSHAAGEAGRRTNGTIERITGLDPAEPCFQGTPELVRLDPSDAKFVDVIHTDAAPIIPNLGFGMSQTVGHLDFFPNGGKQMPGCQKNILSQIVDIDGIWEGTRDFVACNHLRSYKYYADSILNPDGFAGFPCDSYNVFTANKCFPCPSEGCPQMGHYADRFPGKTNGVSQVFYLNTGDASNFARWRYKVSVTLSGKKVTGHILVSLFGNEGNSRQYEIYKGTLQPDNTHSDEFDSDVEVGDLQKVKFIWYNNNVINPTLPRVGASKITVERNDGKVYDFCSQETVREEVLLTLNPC

Mus musculus [7] = experiment: AUC(infinity) in mouse at 1 mg/kg, iv; assay type: ADME, organism-based; design: dose 1 mg/kg, route intravenous, time infinity; conditions: in vivo
[8] = AUC(infinity) in mouse at 10 mg/kg, po; assay type: ADME, organism-based; design: dose 10 mg/kg, route oral, time infinity; conditions: in vivo
[9] = Half life in mouse at 10 mg/kg, po; assay type: ADME, organism-based; conditions: in vivo
[10] = Tmax in mouse at 10 mg/kg, po; assay type: ADME, organism-based; conditions: in vivo
[11] = Cmax in mouse at 10 mg/kg, ip; assay type: ADME, organism-based; design: dose 10 mg/kg, route intraperitoneal; conditions: in vivo
[12] = Cmax in mouse at 1 mg/kg, iv; assay type: ADME, organism-based; design: dose 1 mg/kg, route intravenous; conditions: in vivo
Mus musculus [13] = experiment: Bioavailability in mouse at 10 mg/kg, ip; assay type: ADME, organism-based; conditions: in vivo
[14] = Half life in mouse at 10 mg/kg, ip; assay type: ADME, organism-based; conditions: in vivo
[15] = Half life in mouse at 1 mg/kg, iv; assay type: ADME, organism-based; conditions: in vivo
[16] = target: T2, Diacylglycerol lipase-beta (Homo sapiens, UniProt Q8NCG7); experiment: Inhibition of DAGLbeta (unknown origin)
T2 sequence (Q8NCG7 whole entry): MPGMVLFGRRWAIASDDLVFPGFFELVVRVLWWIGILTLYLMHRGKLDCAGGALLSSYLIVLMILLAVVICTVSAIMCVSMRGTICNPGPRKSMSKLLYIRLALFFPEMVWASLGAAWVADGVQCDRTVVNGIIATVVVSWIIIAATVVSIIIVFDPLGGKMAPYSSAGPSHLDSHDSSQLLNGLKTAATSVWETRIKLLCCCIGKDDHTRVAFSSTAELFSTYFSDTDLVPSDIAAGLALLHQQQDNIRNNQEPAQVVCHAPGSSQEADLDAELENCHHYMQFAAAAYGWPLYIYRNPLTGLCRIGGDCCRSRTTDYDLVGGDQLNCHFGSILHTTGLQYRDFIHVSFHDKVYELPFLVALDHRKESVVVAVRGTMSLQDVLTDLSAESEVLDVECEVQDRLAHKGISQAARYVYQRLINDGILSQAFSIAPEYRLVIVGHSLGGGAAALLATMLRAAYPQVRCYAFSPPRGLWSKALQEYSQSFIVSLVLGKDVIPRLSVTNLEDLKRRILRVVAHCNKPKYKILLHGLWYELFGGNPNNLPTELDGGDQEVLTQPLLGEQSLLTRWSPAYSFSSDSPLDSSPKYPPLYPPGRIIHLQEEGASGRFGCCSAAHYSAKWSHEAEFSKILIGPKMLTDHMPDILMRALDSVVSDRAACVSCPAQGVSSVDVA

[17] = Clearance in mouse at 1 mg/kg, iv; assay type: ADME, organism-based; conditions: in vivo
[18] = Volume of distribution at steady state in mouse at 1 mg/kg, iv; assay type: ADME, organism-based; conditions: in vivo, read-out: Vdss
[19] = target: T3, Nuclear receptor subfamily 1 group I member 2 (Homo sapiens, UniProt O75469); experiment: Transactivation of human PXR expressed in human HepG2 cells after […] by luciferase reporter gene assay; assay type: ADME, cell-based
T3 sequence (O75469 whole entry): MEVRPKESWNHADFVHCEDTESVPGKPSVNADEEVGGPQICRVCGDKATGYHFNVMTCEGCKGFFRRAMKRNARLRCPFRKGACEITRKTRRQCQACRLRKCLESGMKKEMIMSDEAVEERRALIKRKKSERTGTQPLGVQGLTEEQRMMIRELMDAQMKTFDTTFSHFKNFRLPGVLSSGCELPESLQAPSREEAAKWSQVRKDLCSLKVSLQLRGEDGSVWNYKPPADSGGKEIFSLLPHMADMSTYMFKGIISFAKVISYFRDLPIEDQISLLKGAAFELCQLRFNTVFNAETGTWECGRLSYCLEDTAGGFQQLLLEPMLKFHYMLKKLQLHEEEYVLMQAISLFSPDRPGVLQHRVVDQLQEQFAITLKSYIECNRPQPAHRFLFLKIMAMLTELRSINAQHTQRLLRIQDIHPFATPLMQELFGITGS

Mus musculus [20] = experiment: AUC(infinity) in mouse at 10 mg/kg, ip; assay type: ADME, organism-based; design: dose 10 mg/kg, time infinity, route intraperitoneal; conditions: in vivo
[21] = target: T4, Monoglyceride lipase (Homo sapiens) (UniProt Q99685); experiment: Inhibition of MAGL (unknown origin) at 30 uM
T4 sequence (whole entry): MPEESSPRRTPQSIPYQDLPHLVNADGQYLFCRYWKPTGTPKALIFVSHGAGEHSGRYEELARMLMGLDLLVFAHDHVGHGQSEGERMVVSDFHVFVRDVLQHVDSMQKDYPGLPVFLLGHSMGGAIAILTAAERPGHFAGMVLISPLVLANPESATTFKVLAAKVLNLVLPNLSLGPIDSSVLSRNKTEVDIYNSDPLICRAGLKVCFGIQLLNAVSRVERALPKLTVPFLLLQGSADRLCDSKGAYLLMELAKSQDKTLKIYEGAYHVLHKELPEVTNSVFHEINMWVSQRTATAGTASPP

[22] = Oral bioavailability in mouse at 10 mg/kg; assay type: ADME, organism-based; conditions: in vivo
[23] = target: T5, Diacylglycerol lipase-alpha (Homo sapiens, UniProt Q9Y4D2); experiment: Inhibition of full length human C-terminal HA-tagged DAGLalpha expressed in HEK293 cell membrane using DAG as substrate incubated for 20 mins by LC-MS analysis; assay type: cell-based
T5 sequence (Q9Y4D2 whole entry): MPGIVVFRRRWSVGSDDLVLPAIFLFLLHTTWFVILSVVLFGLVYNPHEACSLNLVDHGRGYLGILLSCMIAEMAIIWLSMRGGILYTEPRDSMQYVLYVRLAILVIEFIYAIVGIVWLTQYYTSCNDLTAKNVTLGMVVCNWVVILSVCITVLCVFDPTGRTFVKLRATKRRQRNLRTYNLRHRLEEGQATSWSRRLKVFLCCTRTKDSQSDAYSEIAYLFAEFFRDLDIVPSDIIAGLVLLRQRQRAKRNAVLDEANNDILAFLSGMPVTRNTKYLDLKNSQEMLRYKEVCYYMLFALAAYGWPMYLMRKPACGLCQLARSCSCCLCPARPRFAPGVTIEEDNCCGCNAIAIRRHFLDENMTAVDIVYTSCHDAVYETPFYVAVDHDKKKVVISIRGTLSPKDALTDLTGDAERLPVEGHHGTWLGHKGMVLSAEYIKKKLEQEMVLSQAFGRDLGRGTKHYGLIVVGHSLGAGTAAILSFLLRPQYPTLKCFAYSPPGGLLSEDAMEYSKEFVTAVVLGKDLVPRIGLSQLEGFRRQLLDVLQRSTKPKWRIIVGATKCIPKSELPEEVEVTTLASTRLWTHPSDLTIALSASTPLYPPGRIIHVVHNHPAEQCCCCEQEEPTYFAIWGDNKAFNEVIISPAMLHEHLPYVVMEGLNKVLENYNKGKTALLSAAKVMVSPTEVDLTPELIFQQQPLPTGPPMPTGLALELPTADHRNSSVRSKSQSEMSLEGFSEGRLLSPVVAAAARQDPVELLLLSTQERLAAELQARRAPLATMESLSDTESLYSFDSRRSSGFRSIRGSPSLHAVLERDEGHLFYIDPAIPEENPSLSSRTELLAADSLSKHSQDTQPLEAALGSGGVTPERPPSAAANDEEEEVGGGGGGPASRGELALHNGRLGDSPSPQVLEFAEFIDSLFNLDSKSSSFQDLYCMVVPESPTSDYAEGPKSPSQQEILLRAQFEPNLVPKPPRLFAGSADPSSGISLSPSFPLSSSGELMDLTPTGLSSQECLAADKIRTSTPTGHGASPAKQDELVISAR
Procedure, shortened: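 Cell-free DAGL-α enzyme assay run at pH 6.5. IC50 values are reported, with replicate counts (n) given per value.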

HEK293 = experiment: Selectivity ratio of IC50 for full length human C-terminal HA-tagged DAGLalpha expressed in HEK293 cell membrane to IC50 for DAGLbeta (unknown origin); assay type: cell-based
[24] = target: T5, Diacylglycerol lipase-alpha; experiment: Inhibition of full length human C-terminal HA-tagged DAGLalpha expressed in HEK293 cells using DAG as substrate assessed as reduction in intracellular 2-AG level incubated for 20 mins by LC-MS analysis; assay type: cell-based
[25] = target: T6, Diacylglycerol lipase-alpha (Homo sapiens) (UniProt Q9Y4D2); experiment: Ratio of IC50 for full length human C-terminal HA-tagged DAGLalpha expressed in HEK293 cells assessed as reduction in intracellular 2-AG level to IC50 for full length human C-terminal HA-tagged DAGLalpha expressed in HEK293 cell membrane; assay type: cell-based
T6 sequence (whole entry): T5 sequence (Q9Y4D2 whole entry)

Cytochrome P450 2D6 = Cytochrome P450 2D6 (Homo sapiens, UniProt P10635); experiment: Inhibition of CYP2D6 in human liver microsomes using dextromethorphan as substrate incubated for 7 mins by LC-MS analysis
Cytochrome P450 2C19 = Cytochrome P450 2C19 (Homo sapiens, UniProt P33261); experiment: Inhibition of CYP2C19 in human liver microsomes using (S)-mephenytoin as substrate incubated for 5 mins by LC-MS analysis
Cytochrome P450 3A4 = Cytochrome P450 3A4 (Homo sapiens, UniProt P08684); experiment: Inhibition of CYP3A4 in human liver microsomes using midazolam as substrate incubated for 5 mins by LC-MS analysis
Cytochrome P450 2C9 = Cytochrome P450 2C9 (Homo sapiens, UniProt P11712); experiment: Inhibition of CYP2C9 in human liver microsomes using diclofenac as substrate incubated for 10 mins by LC-MS analysis
[26] = target: Voltage-gated inwardly rectifying potassium channel KCNH2 (Homo sapiens, UniProt Q12809); experiment: Inhibition of human ERG expressed in HEK293 cells by thallium flux assay
Voltage-gated inwardly rectifying potassium channel KCNH2, sequence (Q12809 whole entry): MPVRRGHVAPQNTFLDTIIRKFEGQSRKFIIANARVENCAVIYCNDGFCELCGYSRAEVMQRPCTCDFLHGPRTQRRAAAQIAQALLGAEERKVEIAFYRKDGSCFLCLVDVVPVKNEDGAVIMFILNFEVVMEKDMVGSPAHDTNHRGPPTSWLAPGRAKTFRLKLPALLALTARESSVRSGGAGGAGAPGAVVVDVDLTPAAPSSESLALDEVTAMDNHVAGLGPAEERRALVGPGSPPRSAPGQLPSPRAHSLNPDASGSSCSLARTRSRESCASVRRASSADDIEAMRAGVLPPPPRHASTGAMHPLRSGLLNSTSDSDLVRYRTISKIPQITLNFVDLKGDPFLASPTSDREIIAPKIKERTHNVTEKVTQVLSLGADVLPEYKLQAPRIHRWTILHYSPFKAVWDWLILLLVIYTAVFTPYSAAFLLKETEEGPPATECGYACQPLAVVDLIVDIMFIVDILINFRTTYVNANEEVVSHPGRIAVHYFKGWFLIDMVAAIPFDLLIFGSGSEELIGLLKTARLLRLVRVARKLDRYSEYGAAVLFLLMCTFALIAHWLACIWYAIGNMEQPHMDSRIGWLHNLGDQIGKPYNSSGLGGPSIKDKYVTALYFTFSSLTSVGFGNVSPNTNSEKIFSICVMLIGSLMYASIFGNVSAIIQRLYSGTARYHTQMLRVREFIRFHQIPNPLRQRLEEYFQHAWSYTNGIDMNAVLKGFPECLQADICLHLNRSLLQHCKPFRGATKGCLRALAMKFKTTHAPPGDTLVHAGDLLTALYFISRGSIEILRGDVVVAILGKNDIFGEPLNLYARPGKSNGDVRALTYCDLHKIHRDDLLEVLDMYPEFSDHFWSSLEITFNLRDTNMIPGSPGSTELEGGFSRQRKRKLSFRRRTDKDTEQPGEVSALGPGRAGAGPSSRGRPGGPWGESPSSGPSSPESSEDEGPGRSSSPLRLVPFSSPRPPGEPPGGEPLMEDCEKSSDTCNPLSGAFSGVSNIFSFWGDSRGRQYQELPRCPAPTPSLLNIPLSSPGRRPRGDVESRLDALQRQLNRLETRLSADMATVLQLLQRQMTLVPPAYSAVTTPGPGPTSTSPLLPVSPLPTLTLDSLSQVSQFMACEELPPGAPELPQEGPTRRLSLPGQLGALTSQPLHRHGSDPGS

Cytochrome P450 2C19, sequence (P33261 whole entry): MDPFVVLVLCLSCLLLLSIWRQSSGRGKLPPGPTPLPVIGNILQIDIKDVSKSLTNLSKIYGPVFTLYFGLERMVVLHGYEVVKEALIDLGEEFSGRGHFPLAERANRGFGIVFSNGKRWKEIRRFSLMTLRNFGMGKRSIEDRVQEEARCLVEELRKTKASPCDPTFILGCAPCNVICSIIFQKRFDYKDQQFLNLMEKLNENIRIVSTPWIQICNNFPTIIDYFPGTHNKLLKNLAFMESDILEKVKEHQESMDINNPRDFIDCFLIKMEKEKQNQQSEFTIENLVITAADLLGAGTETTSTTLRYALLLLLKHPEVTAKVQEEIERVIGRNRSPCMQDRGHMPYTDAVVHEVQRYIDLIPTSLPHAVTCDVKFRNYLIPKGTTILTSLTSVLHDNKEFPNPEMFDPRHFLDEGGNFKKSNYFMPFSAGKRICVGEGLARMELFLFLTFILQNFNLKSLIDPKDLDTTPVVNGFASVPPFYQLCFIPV
Cytochrome P450 2C9, sequence (P11712 whole entry): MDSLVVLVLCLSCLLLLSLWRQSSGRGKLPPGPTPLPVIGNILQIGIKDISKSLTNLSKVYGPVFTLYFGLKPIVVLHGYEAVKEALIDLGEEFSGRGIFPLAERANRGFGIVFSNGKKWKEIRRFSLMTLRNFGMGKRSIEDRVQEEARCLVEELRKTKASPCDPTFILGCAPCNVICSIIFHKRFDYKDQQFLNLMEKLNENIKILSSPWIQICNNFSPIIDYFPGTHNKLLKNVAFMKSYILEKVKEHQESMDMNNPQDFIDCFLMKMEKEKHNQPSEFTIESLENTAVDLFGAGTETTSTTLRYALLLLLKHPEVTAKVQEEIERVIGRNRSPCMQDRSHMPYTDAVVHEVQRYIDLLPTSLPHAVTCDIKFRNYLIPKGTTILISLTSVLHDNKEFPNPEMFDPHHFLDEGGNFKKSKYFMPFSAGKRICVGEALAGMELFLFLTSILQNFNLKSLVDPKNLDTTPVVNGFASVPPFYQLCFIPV
Cytochrome P450 2D6, sequence (P10635 whole entry): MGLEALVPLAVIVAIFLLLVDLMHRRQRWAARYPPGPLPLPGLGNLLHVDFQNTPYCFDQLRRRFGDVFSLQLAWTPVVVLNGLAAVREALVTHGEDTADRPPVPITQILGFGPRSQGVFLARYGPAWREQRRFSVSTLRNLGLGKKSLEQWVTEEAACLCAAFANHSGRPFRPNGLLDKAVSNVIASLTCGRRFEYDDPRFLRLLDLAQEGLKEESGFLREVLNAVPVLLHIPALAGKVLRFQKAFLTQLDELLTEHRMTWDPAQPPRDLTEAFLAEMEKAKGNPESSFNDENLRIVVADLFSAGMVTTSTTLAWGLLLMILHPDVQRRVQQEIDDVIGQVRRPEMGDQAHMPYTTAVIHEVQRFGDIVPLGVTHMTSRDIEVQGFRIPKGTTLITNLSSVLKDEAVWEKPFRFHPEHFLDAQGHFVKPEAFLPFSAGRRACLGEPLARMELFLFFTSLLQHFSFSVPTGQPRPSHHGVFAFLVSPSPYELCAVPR
Cytochrome P450 3A4, sequence (P08684 whole entry): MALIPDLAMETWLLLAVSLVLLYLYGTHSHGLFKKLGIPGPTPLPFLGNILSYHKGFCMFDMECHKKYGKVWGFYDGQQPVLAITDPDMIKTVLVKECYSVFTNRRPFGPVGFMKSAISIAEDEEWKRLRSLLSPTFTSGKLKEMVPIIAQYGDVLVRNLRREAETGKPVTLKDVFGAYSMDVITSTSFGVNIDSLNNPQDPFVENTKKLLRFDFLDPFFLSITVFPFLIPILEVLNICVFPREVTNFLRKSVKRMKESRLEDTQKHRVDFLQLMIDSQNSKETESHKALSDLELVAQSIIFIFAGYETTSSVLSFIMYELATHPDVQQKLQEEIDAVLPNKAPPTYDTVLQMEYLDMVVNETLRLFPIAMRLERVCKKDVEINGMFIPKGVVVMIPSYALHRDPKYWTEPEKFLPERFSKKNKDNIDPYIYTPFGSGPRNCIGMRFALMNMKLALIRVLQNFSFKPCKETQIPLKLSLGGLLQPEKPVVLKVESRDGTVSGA

SMILES	remaining at 10 min, 3 µM [1] [%]	remaining at 10 min, 3 µM [2] [%]	remaining at 10 min, 3 µM [3] [%]	inhibition [6]	IC50 [16] [nM]	inhibition [21]	IC50 [23] [nM]	IC50 [24] [nM]	Ratio IC50 [25]	other results
O=C(O)CN(C1(c2ccc(-c3ccc(Cl)cc3Cl)cc2)CCC1)S(=O)(=O)c1ccc(OC(F)F)cc1				inactive	146	inactive	6	88	15	Ratio IC50 (HEK293): 24
O=C(O)CN(Cc1ccc(-c2ccc(Cl)cc2Cl)cc1)S(=O)(=O)c1ccc(OC(F)F)cc1							30			

The next lines start with results.

remaining at 10 min, 3 µM [1] [%]	remaining at 10 min, 3 µM [2] [%]	remaining at 10 min, 3 µM [3] [%]	inhibition [6]	IC50 [16] [nM]	inhibition [21]	IC50 [23] [nM]	IC50 [24] [nM]	Ratio IC50 [25]	SMILES	other results
67	87	77							CC1(C)CCc2cc(S(=O)(=O)N(CC(=O)O)Cc3cccc(-c4ccccc4)c3)ccc2O1	
70	77	79	inactive	40	inactive				CC1(C)CCc2cc(S(=O)(=O)N(CC(=O)O)C3(c4cccc(-c5cc(Cl)cc(Cl)c5)c4)CCC3)ccc2O1	Cmax [4]: 941 nM; Tmax [5]: 37.8 min; AUC (Mus musculus [7]): 0.173 µM·h; AUC(0-inf) [8]: 1.52 µM·h; half-life [9]: 59.4 min; Tmax [10]: 30 min; Cmax [11]: 2860 nM; Cmax [12]: 274 nM; F (Mus musculus [13]): 100%; half-life [14]: 79.8 min; half-life [15]: 34.8 min; clearance [17]: 169 mL/min/kg; Vd [18]: 7.42 L/kg; Activity [19]: 140%; AUC (Mus musculus [20]): 5.784 µM·h; bioavailability [22]: 88%
100		80				17	60	4	O=C(O)CN(Cc1cccc(-c2ccccc2OC(F)(F)F)c1)S(=O)(=O)c1ccc(OC(F)F)cc1	IC50 (Cytochrome P450 2D6): 40000 nM; IC50 (Cytochrome P450 2C19): 40000 nM; IC50 (Cytochrome P450 3A4): 30000 nM; IC50 (Cytochrome P450 2C9): 40000 nM; IC50 [26]: 11000 nM
						510			O=C(O)CN(C1(c2cccc(-c3cc(Cl)cc(Cl)c3)c2)CCC1)S(=O)(=O)c1ccccc1Cl	
